Assay [1] deals with K562. Kind of assay: Differentiation of K-562 cells at 7.5 uM with out coadministration of guanosine. The assay is classed as functional, Homo sapiens. The essentials:
(§1)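 Human erythroleukemia K562 cells grown in RPMI 1640 with 10% heat-inactivated calf serum, glutamine and penicillin/streptomycin; incubated 5 days with compound, with or without 30 µM guanosine. Hemoglobin expression read by benzidine staining (0.1% benzidine in 0.25% H2O2, equal volume, 5 min, room temperature); 300-400 cells counted for % benzidine-positive. Duplicates; average of three experiments.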

Assay [2] relates to K562. Kind of assay: Differentiation of K-562 cells at 7.5 uM with coadministration of guanosine. The assay is classed as functional, Homo sapiens. The essentials: as §1
Assay [3] concerns K562. The assay is described as follows: Differentiation of K-562 cells at 15 uM with coadministration of guanosine. In kind it is functional, Homo sapiens. The essentials: as §1
Assay [4] concerns K562. Kind of assay: Differentiation of K-562 cells at 15 uM with out coadministration of guanosine. In kind it is functional, Homo sapiens. The essentials:
as §1

Assay [5] relates to K562. Kind of assay: Inhibition of growth in human erythroleukemia K-562 cells (% of untreated control). In kind it is functional. The essentials:
(§2)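 K562 cells in RPMI 1640 with 10% heat-inactivated calf serum, glutamine, penicillin/streptomycin; seeded at 5 × 10³ per mL, compound (with or without 30 µM guanosine) added at start. After 5 days, MTT added, 3 h at 37 °C; formazan dissolved in acidified 2-propanol, absorbance 550 nm. Triplicate points; IC50 for 50% growth inhibition averaged over four experiments.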

The test system of assay [6] is K562. The assay is described as follows: Differentiation of K-562 cells at 60 uM with coadministration of guanosine. In kind it is functional, Homo sapiens. The essentials:
as §1

Assay [7] has as its system K562. The assay is described as follows: Tested for inhibition of growth in human erythroleukemia K-562 cells. In kind it is functional, cell-based. The essentials:
as §2

Assay [8] relates to K562. Kind of assay: Differentiation of K-562 cells at 120 uM with out coadministration of guanosine. The assay is classed as functional, Homo sapiens. The essentials: as §1
In assay [9] the test system is K562. Kind of assay: Differentiation of K-562 cells at 60 uM with out coadministration of guanosine. The assay is classed as functional, Homo sapiens. The essentials: as §1
For assay [10], the system named is K562. Kind of assay: Differentiation of K-562 cells at 120 uM with coadministration of guanosine. In kind it is functional, Homo sapiens. An outline of the steps: as §1
The test system of assay [11] is K562. The assay is described as follows: Differentiation of K-562 cells at 30 uM with coadministration of guanosine. In kind it is functional, Homo sapiens. An outline of the steps: as §1
For assay [12], the system named is K562. Kind of assay: Differentiation of K-562 cells at 30 uM with out coadministration of guanosine. In kind it is functional, Homo sapiens. The essentials:
as §1

Assay [13] has as its system K562. Kind of assay: Differentiation of K-562 cells at 3.8 uM with out coadministration of guanosine. The assay is classed as functional, Homo sapiens. An outline of the steps:
as §1

The test system of assay [14] is K562. Kind of assay: Differentiation of K-562 cells at 3.8 uM with coadministration of guanosine. In kind it is functional, Homo sapiens. The essentials:
as §1

Assay [15] concerns K562. Kind of assay: Differentiation of K-562 cells at 19 uM with out coadministration of guanosine. In kind it is functional, Homo sapiens. An outline of the steps: as §1
Assay [16] deals with K562. The assay is described as follows: Differentiation of K-562 cells at 19 uM with coadministration of guanosine. The assay is classed as functional, Homo sapiens. An outline of the steps:
as §1

In the case of `NC(=O)c1csc([C@H]2O[C@@H](COP(=O)(O)OP(=O)(O)OC[C@H]3O[C@@H](n4cnc5c(N)ncnc54)[C@H](O)[C@@H]3O)[C@H](O)[C@@H]2O)n1`, the Benzidine positive cells came out at 50% in [1], 15% in [2], 30% in assay [3] and 70% in [4]. In addition, in [5], the “Growth inhibition (% of untreated control)” value is 80%.

As to `NC(=O)c1cccc([C@@H]2O[C@H](COP(=O)(O)CP(=O)(O)OC[C@@H]3O[C@H](n4cnc5c(N)ncnc54)[C@@H](O)[C@H]3O)[C@@H](O)[C@H]2O)c1`, the Benzidine positive cells in [6] is 15%; in assay [8], 75%; in [9] it was 45%; in assay [10] it was 17%. In addition, it took 60 µM to reach half-maximal inhibition in [7] (IC50). Further, the “Growth inhibition (% of untreated control)” value in assay [5] worked out at 90%.

As to `NC(=O)c1csc([C@@H]2O[C@H](COP(=O)(O)CP(=O)(O)OC[C@@H]3O[C@H](n4cnc5c(N)ncnc54)[C@@H](O)[C@H]3O)[C@@H](O)[C@H]2O)n1`, the Benzidine positive cells is listed as 23% in assay [3], 34% in assay [4], 30% in assay [11] and 85% in assay [12]. In assay [5], the “Growth inhibition (% of untreated control)” value is 90%.

With `NC(=O)c1csc([C@@H]2O[C@H](CO)[C@@H](O)[C@H]2O)n1` [TIAZOFURIN], the Benzidine positive cells is listed as 36% in [13], 12% in assay [14], 80% in [15] and 40% in [16]. The “Growth inhibition (% of untreated control)” value in assay [5] is on record as 90%.

Broadly, the IC50 is the midpoint of a concentration-inhibition curve. Higher therefore signals a need for much substance.

The values are drawn from ChEMBL document CHEMBL1130411, “The practical synthesis of a methylenebisphosphonate analogue of benzamide adenine dinucleotide: inhibition of human inosine monophosphate dehydrogenase (type I and II)” (J Med Chem, 1997).
